Key:
Assay type in all cases: toxicity, cell-based
Fibroblast = assay: Multiplex assay against human fibroblast
How it was run: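 Live cells were stained at seeding with Hoechst33342, BioTracker Green Microtubule Cytoskeleton Dye, MitoTracker Red and Annexin V Alexa Fluor 680, then imaged on a CQ1 microscope at 37°C and 5% CO2 after compound addition. CellPathfinder machine-learning gating split cells into Hoechst high-intensity objects or normal cells. Normal cells were split into healthy, pyknosed or fragmented nuclei, and pyknosed cells into mitotic or apoptotic. Tubulin, mitochondrial-mass and membrane-permeability phenotypes are per cents of healthy-nucleus cells.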

HEK-293T = assay: Incucyte cell viability with HEK293T; details: human, 10 µM, compound concentration 10 uM; further: filed as whole numbers so only -1 and 0 and 1 occur
U2OS = assay: Incucyte cell viability with U2OS; details: human, 10 µM, compound concentration 10 uM; further: filed as whole numbers so only -1 and 0 and 1 occur
[1] = 12 h, 1 µM, compound concentration 1 uM, replicate 1
[2] = 12 h, 1 µM, compound concentration 1 uM, replicate 2
[3] = 12 h, 10 µM, compound concentration 10 uM, replicate 1
[4] = 12 h, 10 µM, compound concentration 10 uM, replicate 2
[5] = 24 h, 1 µM, compound concentration 1 uM, replicate 1
[6] = 24 h, 1 µM, compound concentration 1 uM, replicate 2
[7] = 24 h, 10 µM, compound concentration 10 uM, replicate 1
[8] = 24 h, 10 µM, compound concentration 10 uM, replicate 2
[9] = 6 h, replicate number 1, timepoint 6 hours
[10] = 12 h, replicate number 1, timepoint 12 hours
[11] = 18 h, replicate number 1, timepoint 18 hours
[12] = 24 h, replicate number 1, timepoint 24 hours

SMILES: CC(C)(C)c1cnc(CSc2cnc(NC(=O)C3CCNCC3)s2)o1 [BMS-387032]
- Population Apoptotic (%) (Fibroblast; [1]): 75%
- Population Fragmented Nuclei (%) (Fibroblast; [1]): 25%
- Population Healthy Nuclei (%) (Fibroblast; [1]): 56%
- Population Hoechst High Intensity Objects (%) (Fibroblast; [1]): 12%
- Population Membrane Permeable-Phenotype (%) (Fibroblast; [1]): 10%
- Population Mitochondria Different-Phenotype (%) (Fibroblast; [1]): 10%
- Population Mitotic Cells (%) (Fibroblast; [1]): 24%
- Population Normal (%) (Fibroblast; [1]): 87%
- Population Pyknosed Nuclei (%) (Fibroblast; [1]): 18%
- Population Tubulin-Different-Phenotype (%) (Fibroblast; [1]): 11%
- Total Cell Count (Fibroblast; [1]): 199
- Population Apoptotic (%) (Fibroblast; [2]): 50%
- Population Fragmented Nuclei (%) (Fibroblast; [2]): 58%
- Population Healthy Nuclei (%) (Fibroblast; [2]): 33%
- Population Hoechst High Intensity Objects (%) (Fibroblast; [2]): 37%
- Population Membrane Permeable-Phenotype (%) (Fibroblast; [2]): 5%
- Population Mitochondria Different-Phenotype (%) (Fibroblast; [2]): 5%
- Population Mitotic Cells (%) (Fibroblast; [2]): 50%
- Population Normal (%) (Fibroblast; [2]): 62%
- Population Pyknosed Nuclei (%) (Fibroblast; [2]): 7%
- Population Tubulin-Different-Phenotype (%) (Fibroblast; [2]): 0%
- Total Cell Count (Fibroblast; [2]): 82
- Population Apoptotic (%) (Fibroblast; [3]): 75%
- Population Fragmented Nuclei (%) (Fibroblast; [3]): 28%
- Population Healthy Nuclei (%) (Fibroblast; [3]): 54%
- Population Hoechst High Intensity Objects (%) (Fibroblast; [3]): 8%
- Population Membrane Permeable-Phenotype (%) (Fibroblast; [3]): 1%
- Population Mitochondria Different-Phenotype (%) (Fibroblast; [3]): 21%
- Population Mitotic Cells (%) (Fibroblast; [3]): 24%
- Population Normal (%) (Fibroblast; [3]): 91%
- Population Pyknosed Nuclei (%) (Fibroblast; [3]): 17%
- Population Tubulin-Different-Phenotype (%) (Fibroblast; [3]): 32%
- Total Cell Count (Fibroblast; [3]): 207
- Population Apoptotic (%) (Fibroblast; [4]): 54%
- Population Fragmented Nuclei (%) (Fibroblast; [4]): 58%
- Population Healthy Nuclei (%) (Fibroblast; [4]): 19%
- Population Hoechst High Intensity Objects (%) (Fibroblast; [4]): 26%
- Population Membrane Permeable-Phenotype (%) (Fibroblast; [4]): 0%
- Population Mitochondria Different-Phenotype (%) (Fibroblast; [4]): 50%
- Population Mitotic Cells (%) (Fibroblast; [4]): 45%
- Population Normal (%) (Fibroblast; [4]): 73%
- Population Pyknosed Nuclei (%) (Fibroblast; [4]): 21%
- Population Tubulin-Different-Phenotype (%) (Fibroblast; [4]): 40%
- Total Cell Count (Fibroblast; [4]): 69
- Population Apoptotic (%) (Fibroblast; [5]): 54%
- Population Fragmented Nuclei (%) (Fibroblast; [5]): 30%
- Population Healthy Nuclei (%) (Fibroblast; [5]): 47%
- Population Hoechst High Intensity Objects (%) (Fibroblast; [5]): 12%
- Population Membrane Permeable-Phenotype (%) (Fibroblast; [5]): 6%
- Population Mitochondria Different-Phenotype (%) (Fibroblast; [5]): 4%
- Population Mitotic Cells (%) (Fibroblast; [5]): 45%
- Population Normal (%) (Fibroblast; [5]): 87%
- Population Pyknosed Nuclei (%) (Fibroblast; [5]): 21%
- Population Tubulin-Different-Phenotype (%) (Fibroblast; [5]): 10%
- Total Cell Count (Fibroblast; [5]): 197
- Population Apoptotic (%) (Fibroblast; [6]): 62%
- Population Fragmented Nuclei (%) (Fibroblast; [6]): 51%
- Population Healthy Nuclei (%) (Fibroblast; [6]): 32%
- Population Hoechst High Intensity Objects (%) (Fibroblast; [6]): 35%
- Population Membrane Permeable-Phenotype (%) (Fibroblast; [6]): 5%
- Population Mitochondria Different-Phenotype (%) (Fibroblast; [6]): 5%
- Population Mitotic Cells (%) (Fibroblast; [6]): 37%
- Population Normal (%) (Fibroblast; [6]): 65%
- Population Pyknosed Nuclei (%) (Fibroblast; [6]): 15%
- Population Tubulin-Different-Phenotype (%) (Fibroblast; [6]): 5%
- Total Cell Count (Fibroblast; [6]): 80
- Population Apoptotic (%) (Fibroblast; [7]): 65%
- Population Fragmented Nuclei (%) (Fibroblast; [7]): 34%
- Population Healthy Nuclei (%) (Fibroblast; [7]): 48%
- Population Hoechst High Intensity Objects (%) (Fibroblast; [7]): 8%
- Population Membrane Permeable-Phenotype (%) (Fibroblast; [7]): 4%
- Population Mitochondria Different-Phenotype (%) (Fibroblast; [7]): 29%
- Population Mitotic Cells (%) (Fibroblast; [7]): 34%
- Population Normal (%) (Fibroblast; [7]): 91%
- Population Pyknosed Nuclei (%) (Fibroblast; [7]): 17%
- Population Tubulin-Different-Phenotype (%) (Fibroblast; [7]): 54%
- Total Cell Count (Fibroblast; [7]): 196
- Population Apoptotic (%) (Fibroblast; [8]): 62%
- Population Fragmented Nuclei (%) (Fibroblast; [8]): 44%
- Population Healthy Nuclei (%) (Fibroblast; [8]): 18%
- Population Hoechst High Intensity Objects (%) (Fibroblast; [8]): 31%
- Population Membrane Permeable-Phenotype (%) (Fibroblast; [8]): 0%
- Population Mitochondria Different-Phenotype (%) (Fibroblast; [8]): 62%
- Population Mitotic Cells (%) (Fibroblast; [8]): 37%
- Population Normal (%) (Fibroblast; [8]): 68%
- Population Pyknosed Nuclei (%) (Fibroblast; [8]): 37%
- Population Tubulin-Different-Phenotype (%) (Fibroblast; [8]): 50%
- Total Cell Count (Fibroblast; [8]): 63
- Growth Rate (HEK-293T; [9]): 0
- Growth Rate (HEK-293T; [10]): 0
- Growth Rate (HEK-293T; [11]): 0
- Growth Rate (HEK-293T; [12]): 0
- Growth Rate (U2OS; 0 h, replicate number 1, timepoint 0 hours): 0
- Growth Rate (U2OS; [9]): 1
- Growth Rate (U2OS; 6 h, replicate number 2, timepoint 6 hours): 0
- Growth Rate (U2OS; [10]): 0
- Growth Rate (U2OS; [11]): 0
- Growth Rate (U2OS; [12]): 0

SMILES: c1ccc2oc(-c3csc(C4CCN(Cc5nc6ncccc6[nH]5)CC4)n3)cc2c1
- Population Apoptotic (%) (Fibroblast; [1]): 73%
- Population Fragmented Nuclei (%) (Fibroblast; [1]): 30%
- Population Healthy Nuclei (%) (Fibroblast; [1]): 55%
- Population Hoechst High Intensity Objects (%) (Fibroblast; [1]): 15%
- Population Membrane Permeable-Phenotype (%) (Fibroblast; [1]): 9%
- Population Mitochondria Different-Phenotype (%) (Fibroblast; [1]): 10%
- Population Mitotic Cells (%) (Fibroblast; [1]): 26%
- Population Normal (%) (Fibroblast; [1]): 85%
- Population Pyknosed Nuclei (%) (Fibroblast; [1]): 13%
- Population Tubulin-Different-Phenotype (%) (Fibroblast; [1]): 12%
- Total Cell Count (Fibroblast; [1]): 160
- Population Apoptotic (%) (Fibroblast; [2]): 25%
- Population Fragmented Nuclei (%) (Fibroblast; [2]): 59%
- Population Healthy Nuclei (%) (Fibroblast; [2]): 28%
- Population Hoechst High Intensity Objects (%) (Fibroblast; [2]): 34%
- Population Membrane Permeable-Phenotype (%) (Fibroblast; [2]): 15%
- Population Mitochondria Different-Phenotype (%) (Fibroblast; [2]): 5%
- Population Mitotic Cells (%) (Fibroblast; [2]): 75%
- Population Normal (%) (Fibroblast; [2]): 65%
- Population Pyknosed Nuclei (%) (Fibroblast; [2]): 11%
- Population Tubulin-Different-Phenotype (%) (Fibroblast; [2]): 26%
- Total Cell Count (Fibroblast; [2]): 103
- Population Apoptotic (%) (Fibroblast; [3]): 63%
- Population Fragmented Nuclei (%) (Fibroblast; [3]): 25%
- Population Healthy Nuclei (%) (Fibroblast; [3]): 55%
- Population Hoechst High Intensity Objects (%) (Fibroblast; [3]): 11%
- Population Membrane Permeable-Phenotype (%) (Fibroblast; [3]): 3%
- Population Mitochondria Different-Phenotype (%) (Fibroblast; [3]): 1%
- Population Mitotic Cells (%) (Fibroblast; [3]): 36%
- Population Normal (%) (Fibroblast; [3]): 88%
- Population Pyknosed Nuclei (%) (Fibroblast; [3]): 19%
- Population Tubulin-Different-Phenotype (%) (Fibroblast; [3]): 4%
- Total Cell Count (Fibroblast; [3]): 190
- Population Apoptotic (%) (Fibroblast; [4]): 66%
- Population Fragmented Nuclei (%) (Fibroblast; [4]): 65%
- Population Healthy Nuclei (%) (Fibroblast; [4]): 28%
- Population Hoechst High Intensity Objects (%) (Fibroblast; [4]): 35%
- Population Membrane Permeable-Phenotype (%) (Fibroblast; [4]): 21%
- Population Mitochondria Different-Phenotype (%) (Fibroblast; [4]): 0%
- Population Mitotic Cells (%) (Fibroblast; [4]): 33%
- Population Normal (%) (Fibroblast; [4]): 64%
- Population Pyknosed Nuclei (%) (Fibroblast; [4]): 6%
- Population Tubulin-Different-Phenotype (%) (Fibroblast; [4]): 0%
- Total Cell Count (Fibroblast; [4]): 76
- Population Apoptotic (%) (Fibroblast; [5]): 50%
- Population Fragmented Nuclei (%) (Fibroblast; [5]): 38%
- Population Healthy Nuclei (%) (Fibroblast; [5]): 51%
- Population Hoechst High Intensity Objects (%) (Fibroblast; [5]): 12%
- Population Membrane Permeable-Phenotype (%) (Fibroblast; [5]): 10%
- Population Mitochondria Different-Phenotype (%) (Fibroblast; [5]): 4%
- Population Mitotic Cells (%) (Fibroblast; [5]): 50%
- Population Normal (%) (Fibroblast; [5]): 87%
- Population Pyknosed Nuclei (%) (Fibroblast; [5]): 9%
- Population Tubulin-Different-Phenotype (%) (Fibroblast; [5]): 17%
- Total Cell Count (Fibroblast; [5]): 165
- Population Apoptotic (%) (Fibroblast; [6]): 25%
- Population Fragmented Nuclei (%) (Fibroblast; [6]): 64%
- Population Healthy Nuclei (%) (Fibroblast; [6]): 28%
- Population Hoechst High Intensity Objects (%) (Fibroblast; [6]): 39%
- Population Membrane Permeable-Phenotype (%) (Fibroblast; [6]): 25%
- Population Mitochondria Different-Phenotype (%) (Fibroblast; [6]): 0%
- Population Mitotic Cells (%) (Fibroblast; [6]): 75%
- Population Normal (%) (Fibroblast; [6]): 60%
- Population Pyknosed Nuclei (%) (Fibroblast; [6]): 7%
- Population Tubulin-Different-Phenotype (%) (Fibroblast; [6]): 25%
- Total Cell Count (Fibroblast; [6]): 92
- Population Apoptotic (%) (Fibroblast; [7]): 90%
- Population Fragmented Nuclei (%) (Fibroblast; [7]): 26%
- Population Healthy Nuclei (%) (Fibroblast; [7]): 59%
- Population Hoechst High Intensity Objects (%) (Fibroblast; [7]): 11%
- Population Membrane Permeable-Phenotype (%) (Fibroblast; [7]): 2%
- Population Mitochondria Different-Phenotype (%) (Fibroblast; [7]): 0%
- Population Mitotic Cells (%) (Fibroblast; [7]): 9%
- Population Normal (%) (Fibroblast; [7]): 88%
- Population Pyknosed Nuclei (%) (Fibroblast; [7]): 13%
- Population Tubulin-Different-Phenotype (%) (Fibroblast; [7]): 2%
- Total Cell Count (Fibroblast; [7]): 183
- Population Apoptotic (%) (Fibroblast; [8]): 100%
- Population Fragmented Nuclei (%) (Fibroblast; [8]): 59%
- Population Healthy Nuclei (%) (Fibroblast; [8]): 34%
- Population Hoechst High Intensity Objects (%) (Fibroblast; [8]): 34%
- Population Membrane Permeable-Phenotype (%) (Fibroblast; [8]): 13%
- Population Mitochondria Different-Phenotype (%) (Fibroblast; [8]): 6%
- Population Mitotic Cells (%) (Fibroblast; [8]): 0%
- Population Normal (%) (Fibroblast; [8]): 65%
- Population Pyknosed Nuclei (%) (Fibroblast; [8]): 6%
- Population Tubulin-Different-Phenotype (%) (Fibroblast; [8]): 0%
- Total Cell Count (Fibroblast; [8]): 67
- Growth Rate (HEK-293T; [9]): 0
- Growth Rate (HEK-293T; [10]): 0
- Growth Rate (HEK-293T; [11]): 0
- Growth Rate (HEK-293T; [12]): 0
- Growth Rate (U2OS; 0 h, replicate number 2, timepoint 0 hours): 1
- Growth Rate (U2OS; [9]): 0
- Growth Rate (U2OS; [10]): 0
- Growth Rate (U2OS; 12 h, replicate number 2, timepoint 12 hours): 1
- Growth Rate (U2OS; [11]): 0
- Growth Rate (U2OS; [12]): 1
- Growth Rate (U2OS; 24 h, replicate number 2, timepoint 24 hours): 0
